Calb FLC: C. albicans growth modulation with fluconazole. C. albicans CaCi-2 (fluconazole-resistant clinical isolate) + fluconazole, Alamar Blue growth, 48 h. growth inhibition, % (no concentration beside the values). actives 0.57% (n = 300,000);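 active = growth inhibition above about 58% in most replicates, limit read from the data, passing the limit was not always enough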;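 note: all wells also contain fluconazole at 8 µg/ml as a sub-toxic cotreatment; 0% = median of DMSO wells and 100% = median of geldanamycin control wells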
ARFGAP1 inh: rat ARFGAP1 inhibition; Q62848; Arfgap1-stimulated ARF1 GTP hydrolysis, GDP FP detection; inhibition, % at 16.5 µM; actives 0.26% (n = 360,000); AID 651572;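 active = inhibition above a per-plate limit, mean inhibition of low control wells plus 3 SD, cut at about 25% in these data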;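 note: 0% = DMSO wells with enzyme and 100% = wells lacking Arfgap1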
Target sequence (Q62848 1-136 limits assumed): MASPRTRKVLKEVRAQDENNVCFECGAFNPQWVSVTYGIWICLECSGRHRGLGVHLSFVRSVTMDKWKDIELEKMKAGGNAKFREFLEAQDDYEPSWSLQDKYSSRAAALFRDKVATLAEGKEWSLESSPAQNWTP
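material = rat Arfgap1 catalytic domain, aa 1-136 | also added = human ARF1(Δ1-17)-GTP substrate | compound dosing = one concentration, 16.5 µM, DMSO 1.26% | times = GTP hydrolysis reaction 2 h at 25 °C | measured by = FP, GDP Alexa 633 tracer displaced from anti-GDP antibody, 620/688 nm | evaluation = percent inhibition of Arfgap1-stimulated GTP hydrolysis | replication = single well per compound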
PHOSPHO1 block: blocks human PHOSPHO1 phosphatase activity. Q8TCT1. recombinant PHOSPHO1, absorbance phosphatase assay. inhibition, % at 13.3 µM. actives 1.1% (n = 290,000); in the data active = inhibition above about 60%
IMP-1 inh: inhibitors of Pseudomonas aeruginosa IMP-1 metallo-beta-lactamase. purified IMP-1, nitrocefin hydrolysis, epi-absorbance fluorescence. inhibition, % at 5.6 µM. actives 0.45% (n = 290,000);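 active = inhibition above the mean plus 3 SD of all compounds in the same screening run, cut at about 4.5% in these data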;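 note: 0% = IMP-1 with DMSO and 100% = DMSO wells lacking enzyme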
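System: purified IMP-1; amount: IMP-1 0.2 nM before substrate addition; compound: single dose, 5.6 µM; times: 25 °C, 15 min preincubation, 25 min reaction; signal: Epi-absorbance via hydrolysed-nitrocefin quenching of white-plate fluorescence, 480/530 nm, EDTA stop; benchmarks: DMSO with and without IMP-1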
ASAP1 inh: blocks human ASAP1-stimulated Arf1 GTP hydrolysis; Q9ULH1; GDP FP detection; inhibition, % at 16.5 µM; actives 0.19% (n = 360,000); in the data active = inhibition above about 25%;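 note: 0% = vehicle with enzyme and substrate and 100% = no enzyme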
Target sequence (Q9ULH1 325-724 limits assumed): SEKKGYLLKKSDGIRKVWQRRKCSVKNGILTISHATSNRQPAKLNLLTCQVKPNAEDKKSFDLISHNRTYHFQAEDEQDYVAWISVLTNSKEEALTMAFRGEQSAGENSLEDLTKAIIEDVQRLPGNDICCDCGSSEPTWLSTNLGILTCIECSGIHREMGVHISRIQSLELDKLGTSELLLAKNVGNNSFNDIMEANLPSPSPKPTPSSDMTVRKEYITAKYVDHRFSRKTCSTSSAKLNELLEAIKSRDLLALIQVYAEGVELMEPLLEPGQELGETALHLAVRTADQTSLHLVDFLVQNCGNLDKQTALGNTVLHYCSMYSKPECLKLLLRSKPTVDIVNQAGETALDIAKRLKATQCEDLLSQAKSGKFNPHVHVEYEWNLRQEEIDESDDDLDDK
VIM-2 inh: inhibitors of Pseudomonas aeruginosa VIM-2 metallo-beta-lactamase | inhibition, % at 5.6 µM | purified VIM-2, nitrocefin hydrolysis, epi-absorbance fluorescence | actives 0.89% (n = 290,000);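 active = inhibition above the mean of all tested compounds plus 3 SD, cutoff set per screening run, cut at about 7.5% in these data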;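 note: red hydrolysis product quenches plate fluorescence so inhibitors raise well fluorescence; 0% = enzyme with DMSO and 100% = DMSO without enzyme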
Numbers without * were called inactive; u = inconclusive; x = not tested or not shown. Shown are actives, neighbours in structure and some others; about 2.6% of the full set was active somewhere.

SMILES | Calb FLC | ARFGAP1 inh | PHOSPHO1 block | IMP-1 inh | ASAP1 inh | VIM-2 inh
Cc1ccccc1C(=O)N[C@H](C(=O)N1CCC[C@H]1C(=O)NCCc1ccccc1Cl)C1CCCCC1 | x | -1.9 | x | x | -6.2 | x
OCCNCCNCc1ccc(-c2ccccc2)cc1 | -3.9 | -1.8 | -12.2 | -1.6 | 3.0 | 9.3*
CC1(C)CC(=O)C/C(=N\NC(=S)NCc2ccccc2)C1 | 11.7 | -13.8 | 47.6 | -3.1 | -12.1 | -1.6
CCOC(=O)C(=CNc1ccc(S(N)(=O)=O)cc1)C(=O)OCC | -1.7 | 6.1 | 3.8 | -3.1 | 0.8 | -3.0
O=C(c1ccco1)[C@@H]1[C@@H]2C(=O)N(c3ccccc3)C(=O)[C@@H]2C2c3ccccc3C=CN21 (stereo partly specified) | 4.0 | 1.7 | 84.3* | -1.3 | 34.1* | -2.1
CCCC(=O)N1CCCC1(C)C(=O)Nc1ccc(-n2cncn2)cc1 (stereo unspecified) | x | -0.6 | x | x | -10.2 | x
COc1ccc(Nc2nc(-c3sc(NC(C)=O)nc3C)cs2)cc1 | -5.7 | x | 73.1* | -3.7 | x | -1.6
O=C(Nc1ccc(Cl)cc1)[C@@H]1[C@@H]2C(=O)N(c3cccc(F)c3)C(=O)[C@@H]2[C@H]2C=CC=NN21 | -1.8 | 2.5 | -48.3 | -3.4 | -5.6 | -3.3
CCc1cc(=O)oc2c(C)c(OC(C)C(=O)NC3CC(C)(C)NC(C)(C)C3)ccc12 (stereo unspecified) | 2.5 | 10.1 | 15.9 | 1.5 | -10.7 | 8.1*
O=C(OCC(=O)N1CCN(S(=O)(=O)c2ccccc2)CC1)C1CCC1 | x | 5.3 | x | x | -1.3 | x
CN1CCC(OC(=O)COc2ccccc2)CC1 | -5.7 | -1.7 | -15.2 | 1.4 | -0.2 | 0.6
CCOC(=O)c1cnc2ccc(C)cc2c1Nc1ccc(N2CCOCC2)cc1 | 96.2* | 2.9 | -9.3 | 0.0 | -6.7 | 4.8
O=C(O)c1ccc2cccnc2c1O | 9.9 | -1.9 | 7.2 | -0.3 | -1.7 | 10.2*
Cn1c(C(=O)N2CCN(C(=O)c3ccco3)CC2)cc2c(=O)n(C)c3ccccc3c21 | 14.9 | -4.1 | 2.1 | -2.1 | 7.0 | 11.3*
CCCCOCCCNC(=O)C[C@@H]1C[C@@]2(C(=O)OC)CCCCC=C2N(Cc2ccco2)C1=O | x | 1.2 | x | x | -0.2 | x
CCc1cc(=O)oc2cc(OCC(=O)NCCCn3ccnc3)ccc12 | 2.3 | 16.1 | 39.9 | -2.1 | -8.7 | 10.9*
CC(C)CCNC(=O)c1cn(C)c2ccc(S(=O)(=O)N3CCCC3)cc2c1=O | 4.6 | -5.5 | 32.9 | -1.0 | -1.9 | -3.3
O=C(Nc1ccc(Cl)cc1)[C@@H]1[C@@H]2C(=O)N(c3ccc4ccccc4c3)C(=O)[C@@H]2[C@H]2C=CC=NN21 | -1.6 | -8.7 | 75.7* | -2.5 | 3.9 | -3.1
CCOP(=O)(NC(c1ccccc1)c1nc2ccccc2[nH]c1=O)OCC (stereo unspecified) | -2.5 | 5.1 | 60.8* | -1.6 | 5.3 | -0.1
Cc1ccc(-n2c(-c3cccc(C)c3)n[nH]c2=S)cc1 | u | -3.3 | 101.5* | -4.1 | -7.2 | -0.1
CCOC(=O)c1sc(NC(=O)CNCc2ccccn2)c(C(=O)OCC)c1C | -1.7 | 2.1 | 37.7 | -2.2 | -9.7 | 1.7
O=C(O)CSc1cccc[n+]1[O-] | -12.1 | 3.8 | -2.3 | -1.1 | 3.5 | -2.2
Cc1ccnc(NC(=O)CSc2cc(=O)n(C)c3ccccc23)c1 | -21.9 | 8.3 | 63.2* | -3.8 | -16.3 | 0.6
O=C1CSC(=S)N1c1ccccc1 | x | 10.3 | x | x | 0.1 | x
COCc1cc(N2CCN(C(=O)OC(C)(C)C)C[C@H]2C)ccc1N1CC[C@H](O)C1 | x | -0.4 | x | x | -5.3 | x
SMILES | Calb FLC | ARFGAP1 inh | PHOSPHO1 block | IMP-1 inh | ASAP1 inh | VIM-2 inh
Cc1c(O)c(CN2CCCCC2)cc2c1oc(=O)c1ccccc12 | 5.6 | -12.4 | 40.5 | -1.7 | 4.3 | 5.5
O=C(CN1C(=O)/C(=C/c2ccccc2F)SC1=S)NC1C=CS(=O)(=O)C1 (stereo unspecified) | -1.3 | 5.5 | -41.7 | 7.0* | -0.9 | 0.5
COc1ccccc1CN1CC(C(=O)NC2(c3ccccc3)CC2)CCC1=O (stereo unspecified) | -6.2 | 8.7 | 26.3 | -0.3 | 12.1 | -0.1
CCCC(=O)OC[C@H]1CN(C2CCCC2)S(=O)(=O)c2c(F)cccc2O1 | x | 6.6 | x | x | -5.4 | x
COc1cccc(-c2cc(CNC(=O)[C@H]3O[C@@H](n4cnc(C(N)=O)n4)[C@H](O)[C@@H]3O)no2)c1 | x | -3.1 | x | x | -1.2 | x
COc1cc(C(=O)NC(=S)Nc2ccc([N+](=O)[O-])cc2)cc(OC)c1OC | 6.6 | 12.3 | -4.9 | 4.6* | 9.2 | -1.0
CCOC(=O)N1CCN(C(=O)C[C@H]2C[C@@]3(C(=O)OC)C(=C[C@H](C(C)(C)C)O[C@@H]3C)N(Cc3ccccc3)C2=O)CC1 | x | -1.9 | x | x | 4.4 | x
Cc1ccnc(NC(=O)c2ccc(C(=O)c3ccccc3)cc2)c1 | 19.7 | -5.1 | x | x | 3.2 | x
CC1CCCCN1C(=S)NCCc1ccccc1 (stereo unspecified) | 6.1 | -0.9 | 88.1* | -3.0 | -3.0 | -3.2
CCOc1ccc(CC(=O)Nc2sc(Cc3ccccc3)cc2C(N)=O)cc1OCC | 7.1 | 8.8 | 97.4* | -5.3 | 3.0 | -3.6
CSCCC(C(=O)Nc1c(C)cccc1C)n1c(-c2ccc(C(F)(F)F)cc2)nc2ccccc21 (stereo unspecified) | x | -6.7 | x | x | 3.2 | x
Cc1ccc(OCC(=O)NCCc2nc3ccccc3[nH]2)c(C)c1 | 4.7 | -2.5 | 61.2* | 0.9 | 10.3 | 0.9
CCC(=O)Nc1c2c(nn1-c1ccc(C)cc1C)CSC2 | 28.0 | 2.7 | 86.0* | -1.4 | 16.9 | -3.7
Cc1cc(C)n(-c2nc(NCCN(C)C)c3c4c(sc3n2)CCCC4)n1 | 79.7* | 4.8 | -7.0 | -2.0 | -2.8 | -0.9
Oc1c(Br)cc(Br)c(/C=N/n2c(-c3ccccc3)n[nH]c2=S)c1Br | 78.9* | -21.2 | -107.1 | -0.3 | -8.6 | -1.4
Cc1cccc2c1c1ccc3c(c1n2C)C(=O)C=CC3=O | x | -2.8 | 2.8 | 5.2* | 19.7 | 2.0
CCN1C(=O)/C(=C2\C=Cc3cc(C)ccc3N2CC)OC1=S | 13.3 | -4.0 | -15.8 | -3.1 | -11.3 | -0.9
OC1=C(O)c2nc3ccccc3nc21 | 19.5 | x | -5.9 | -2.1 | x | -1.3
COc1cc2c(cc1O)CC[n+]1cc3c(OC)c(OC)ccc3cc1-2 | 99.1* | 10.9 | -3.8 | -4.3 | 2.1 | -0.7
NC(=O)c1cc(Cc2ccccc2)sc1NC(=O)c1ccco1 | -7.9 | 11.7 | 24.4 | -3.7 | 9.9 | -2.6
O=C(NCc1ccccc1)c1sc(=S)n2c1[nH]c(=O)c1ccccc12 | 87.2* | 5.6 | -0.6 | -1.8 | 4.4 | -0.7
CCn1c(C)nc2cc(C(=O)NNC(=S)Nc3ccccc3Cl)ccc21 | -4.0 | 14.8 | 6.6 | -5.5 | 9.9 | -6.4
